Data set [1] has as its system male NIH Swiss mice. The data set is described as follows: Thermoregulation assay. The format is in vivo. As to conditions: 10 mg/kg intraperitoneal, Figure 5. The method in brief:
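Under isoflurane, a glass-encapsulated radiotelemetry probe was implanted in the peritoneal cavity. Mice recovered at least 7 days and were housed singly. On test days they were weighed, and baseline core temperature was recorded for at least 1 h. Drug or equal-volume vehicle was then injected, 4–8 mice per group. […] Data are mean ± SEM, analysed by one-way ANOVA with Tukey post-test.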

Data set [2] has as its target CB1Rs endogenously expressed in Neuro2A cells (Mus musculus, UniProt P47746). The data set is described as follows: Adenylyl cyclase assay in Neuro2A cells. The format is cell-based. The settings on record: for inhibition of AC-activity via CB1Rs (concentration-effect curves): Neuro2A cells, Figure 3A; for antagonism of AC-inhibition produced by the CB1R full agonist 3: 1 μM concentration of antagonist, 10^−7 M concentration of 3, Figure 3B.

A further data set deals with CB1Rs. As to conditions: cited from earlier work.
The target of the next data set is CB2Rs in CHO-hCB2 cells (Homo sapiens, UniProt P34972). Kind of data set: Adenylyl cyclase assay in CHO-hCB2 cells. The format is cell-based. As to conditions: Figure 4A.
Chain of CB2Rs in CHO-hCB2 cells (P34972 whole entry): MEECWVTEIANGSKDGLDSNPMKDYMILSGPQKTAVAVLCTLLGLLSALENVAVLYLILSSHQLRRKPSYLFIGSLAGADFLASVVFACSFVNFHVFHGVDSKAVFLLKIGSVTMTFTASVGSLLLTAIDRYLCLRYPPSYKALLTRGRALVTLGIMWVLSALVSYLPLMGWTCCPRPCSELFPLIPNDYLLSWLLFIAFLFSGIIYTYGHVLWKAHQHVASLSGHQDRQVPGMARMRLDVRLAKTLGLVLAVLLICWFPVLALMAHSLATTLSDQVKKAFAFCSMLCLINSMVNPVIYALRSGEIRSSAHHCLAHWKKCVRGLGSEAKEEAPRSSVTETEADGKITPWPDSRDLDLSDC
Data set [3] deals with male NIH Swiss mice. Kind of data set: Oral EtOH self-administration. In kind it is in vivo. The settings on record: 10 mg/kg i.p. daily for 10 days.
For another data set, the system named is CHO-WT cells. The data set is described as follows: Adenylyl cyclase assay in CHO-WT cells not expressing CB2Rs. The format is cell-based. As to conditions: Figure 4B.

Chain of CB1Rs endogenously expressed in Neuro2A cells (P47746 whole entry): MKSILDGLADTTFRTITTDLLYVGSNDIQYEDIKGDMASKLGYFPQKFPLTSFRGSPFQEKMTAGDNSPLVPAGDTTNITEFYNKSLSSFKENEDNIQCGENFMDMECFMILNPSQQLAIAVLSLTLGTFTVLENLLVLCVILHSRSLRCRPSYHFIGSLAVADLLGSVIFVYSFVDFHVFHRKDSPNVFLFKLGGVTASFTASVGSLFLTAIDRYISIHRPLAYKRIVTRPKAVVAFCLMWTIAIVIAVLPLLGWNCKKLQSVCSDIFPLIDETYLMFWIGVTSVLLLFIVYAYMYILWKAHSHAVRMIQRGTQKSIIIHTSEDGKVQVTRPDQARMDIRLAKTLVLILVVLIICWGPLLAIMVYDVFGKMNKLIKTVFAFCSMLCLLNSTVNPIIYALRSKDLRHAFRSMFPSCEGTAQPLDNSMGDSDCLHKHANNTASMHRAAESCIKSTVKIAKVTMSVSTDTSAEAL

For the compound `CCCCn1cc(C(=O)c2cccc3ccccc23)c2ccccc21` [Compound 3, (1-butyl-1H-indol-3-yl)(naphthalen-1-yl)methanone], the “hypothermic effect (core body temperature)” value in the data set on male NIH Swiss mice [1] was “elicited a profound hypothermic effect”.

Consider `CCCCn1cc(C(=O)c2cccc3ccccc23)c2cccc(O)c21` [Compound 4, reference compound], for which the “inhibition of AC-activity via CB1Rs (concentration-effect curves)” value (shortened to “inhibition of AC-activity via CB1Rs”) in data set [2] is 50–60%. Besides, in the data set with CB1Rs, the “intrinsic activity at CB1Rs in [35S]GTPγS functional assay” value was “lacks intrinsic activity”.

With `CCCCn1cc(Cc2cccc3ccccc23)c2cccc(OC)c21` [Compound 27, 1-Butyl-7-methoxy-3-(naphthalen-1-ylmethyl)-1H-indole], in data set [2], the “antagonism of AC-inhibition produced by the CB1R full agonist 3” value (“antagonism of AC-inhibition produced” for short) is listed as “antagonize AC-inhibition produced by CB1R-agonist” and the “inhibition of AC-activity via CB1Rs” value is recorded as “very little inhibition of AC-activity”. Besides, on CB2Rs in CHO-hCB2 cells, the “inhibition of AC-activity at CB2Rs (concentration-effect curves)” value is reported as 40–50%. In the data set on male NIH Swiss mice [3], the “EtOH preference (two-bottle choice, 10% EtOH vs water)” value was “reduced EtOH preference”; the “body weight across the treatment period” value is “did not decrease body weight”; the total fluid consumption result is recorded as “without affecting total fluid consumption”. Moreover, the “modification of AC-activity in CHO-WT cells” value in the data set with CHO-WT cells is on record as “neither 27 nor 30 significantly modified AC-activity”.

In the case of `CCCCn1cc(-c2ccc3ccccc3c2)c2cccc(OC)c21` [Compound 30, 1-Butyl-7-methoxy-3-(naphthalen-2-yl)-1H-indole], in data set [2], the “antagonism of AC-inhibition produced” value is listed as “antagonize AC-inhibition produced by CB1R-agonist” and the “inhibition of AC-activity via CB1Rs” value is “very little inhibition of AC-activity”. Moreover, the “inhibition of AC-activity at CB2Rs (concentration-effect curves)” value on CB2Rs in CHO-hCB2 cells is 40–50%. Further, in the data set on male NIH Swiss mice [3], the “EtOH preference (two-bottle choice, 10% EtOH vs water)” value is given as “reduced EtOH preference”; the “body weight across the treatment period” value is listed as “did not decrease body weight”; the total fluid consumption entry is “without affecting total fluid consumption”. Also, the “modification of AC-activity in CHO-WT cells” value in the data set with CHO-WT cells was “neither 27 nor 30 significantly modified AC-activity”.

For `CC1=CC[C@@H]2[C@@H](C1)c1c(O)cc(CC#CCCCNS(C)(=O)=O)cc1OC2(C)C` [Compound O-2050, reference compound], the “antagonism of AC-inhibition produced” value in data set [2] is “significantly antagonized AC-inhibition”.

Turning to `Cc1c(C(=O)NN2CCCCC2)nn(-c2ccc(Cl)cc2Cl)c1-c1ccc(Cl)cc1` [rimonabant, reference compound], in the data set with male NIH Swiss mice [3], the “EtOH preference (two-bottle choice, 10% EtOH vs water)” value was “decreased EtOH preference”; the “body weight across the treatment period” value is recorded as “decreased body weight”; the total fluid consumption result is recorded as “without altering total fluid intake”.
